Most compounds without a hit are left out; they make up all but 2.3% or so of the library.
DENV2_CPE: inhibitors of DENV2 cytopathic effect. DENV2-infected cells, cytopathic effect rescue, plate reader. CPE inhibition, % at 9.99 µM. actives 1.7% (n = 350,000). AID 651640; in the data active = CPE inhibition above about 20%, passing the limit was not always enough; tested in BHK-21 cells;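 note: 0% = median of neutral control wells and 100% = median of positive control wells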
Cneo_AK_release: Cryptococcus neoformans lysis via adenylate kinase release; C. neoformans lysis, adenylate kinase release luminescence, 4 h; normalised: neutral wells 0, clomiphene wells 100; lysis activity, % at 15 µM; actives 0.2% (n = 360,000);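 active = mean lysis activity across replicates of at least 80%, whatever share of replicates individually reach that level; inactive = mean lysis activity below 80%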
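Assay system: Cryptococcus neoformans yeast cells / Dosing: single-point compound dose / Timing: 4 h at 37 °C static, read 1 h later / Measured by: luminescence of released adenylate kinase using an AK detection reagent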
PDI_inh: blocks human protein disulfide isomerase activity. P07237. PDI insulin aggregation turbidity, A650, 90 min. inhibition, % at 10 µM. actives 0.052% (n = 350,000). AID 588391;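 active = mean inhibition across replicates of 30% or more, whatever share of single replicates reach that level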
ERp5_inh: inhibitors of human ERp5 | Q15084 | ERp5 insulin aggregation, absorbance 650 nm, 90 min | inhibition, % at 9.99 µM | actives 0.05% (n = 350,000) | AID 651711;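 active = mean replicate inhibition above about 25%, with every replicate also reaching it, limit read from the data, passing the limit was not always enough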
Target sequence (Q15084 whole entry, looked up): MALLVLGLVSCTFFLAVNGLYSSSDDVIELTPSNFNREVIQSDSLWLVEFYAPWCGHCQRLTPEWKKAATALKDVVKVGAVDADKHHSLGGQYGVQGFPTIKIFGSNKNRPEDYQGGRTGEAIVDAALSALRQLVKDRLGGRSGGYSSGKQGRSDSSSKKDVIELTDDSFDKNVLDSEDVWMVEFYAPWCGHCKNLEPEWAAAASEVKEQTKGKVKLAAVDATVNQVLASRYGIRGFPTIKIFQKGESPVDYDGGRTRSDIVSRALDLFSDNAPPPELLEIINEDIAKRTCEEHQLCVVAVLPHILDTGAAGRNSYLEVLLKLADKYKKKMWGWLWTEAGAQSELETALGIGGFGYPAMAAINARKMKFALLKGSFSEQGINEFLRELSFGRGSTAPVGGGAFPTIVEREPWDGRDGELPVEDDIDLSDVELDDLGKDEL
CFTR_F508del_cor: correctors of CFTR F508del function in bronchial epithelial cells. AID 720511. activity (quench increase), % at 7.58 µM. actives 0.36% (n = 350,000). CFBE cells, YFP halide quenching; stimulated with forskolin plus potentiator P3; % fluorescence drop versus neutral controls;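 active = mean added fluorescence quench of at least 8% versus neutral control, with both replicates also reaching 8%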;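 note: cells transiently co-express mutant CFTR-F508del with the halide-sensitive YFP; corrector assay measuring rescue of mutant channel to the surface after 24 h compound exposure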
C2C12_statin: suppressors of simvastatin-induced myotoxicity in C2C12 myotubes. ATP luminescence, 48 h; scaled: DMSO 0, geranylgeraniol control 100. rescue of ATP level, % at 7.49 µM. actives 0.78% (n = 330,000);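 active = mean ATP rescue above about 67%, or every replicate alone reaching that limit, limit read from the data, passing the limit was not always enough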;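 note: myotubes were challenged with 10 µM simvastatin during compound exposure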
An asterisk follows results filed as active; ? = inconclusive; · = no result shown.

SMILES DENV2_CPE Cneo_AK_release PDI_inh ERp5_inh CFTR_F508del_cor C2C12_statin
C[C@H](CO)N1C[C@H](C)[C@H](CN(C)Cc2ccc(C(F)(F)F)cc2)Oc2ccc(NC(=O)Nc3ccccc3)cc2CC1=O 25.3* 0.9 · -2.3 -3.8 -2.4
c1ccc(-c2nc(-c3ccncc3)n[nH]2)nc1 -2.9 · 5.2 · 3.8 ·
Cc1nn(C)c(C)c1/C=C/C(=O)O 4.5 4.7 0.3 3.4 13.3* 1.5
O=C(NC1CCCCC1)N[C@H]1C=C[C@@H](CC(=O)N2CCOCC2)O[C@H]1CO ? 103.9* · 0.2 -1.9 2.5
O=C(O)C[C@H]1C[C@H]2c3cc(NC(=O)Nc4ccccc4)ccc3O[C@H]2[C@@H](CO)O1 ? -3.5 · -0.3 -0.7 -1.5
CN(Cc1nccs1)C(=O)c1ccc(OC2CCN(Cc3ccccn3)CC2)cc1 41.8* 4.5 -1.5 -7.1 -1.7 -2.1
C[C@@H]1CN([C@H](C)CO)C(=O)Cc2cc(NC(=O)CCC(F)(F)F)ccc2O[C@@H]1CN(C)C(=O)Nc1cccc2ccccc12 30.2* -5.8 · -1.4 -1.1 18.1
C[C@@H]1CN([C@H](C)CO)C(=O)Cc2cc(NC(=O)Cc3ccccc3)ccc2O[C@@H]1CN(C)Cc1ccc(Cl)c(Cl)c1 88.3* 0.7 · -6.2 4.4 61.2
C[C@@H]1CN([C@H](C)CO)S(=O)(=O)c2ccc(/C=C/c3ccccc3)cc2O[C@@H]1CN(C)CC1CC1 11.8 0.4 · 4.5 -2.7 -4.7
COc1ccc(COc2cc(-c3cccc(OC)c3)nc3ccc(NC(=O)c4ccccc4)cc23)cc1 ? 0.9 2.2 -2.3 2.0 -43.0
CCCNC(=O)C[C@H]1CC[C@H]2[C@@H](COC[C@@H](O)CN2S(=O)(=O)c2ccccc2F)O1 8.1 4.1 · -10.5 -2.4 -5.6
CC(C)(C)c1cc(C(F)(F)F)n2ncc(-c3ccccc3)c2n1 -2.7 33.7 -3.4 -1.8 0.6 4.9

Screening data as filed in PubChem BioAssay.
